Structures can show the parent of a compound that is named as a salt. The source made the active and inactive calls. The calls are words filed in the database; no cut-off is given here. Square brackets hold non-standard residues; d marks the D form. Peptide text beside a SMILES is read from it. * marks the point of attachment. Asu = N[C@@H](CCCCCC(=O)O)C(=O)O; X1 = CC(=O)[C@H](Cc1cnc[nH]1)N*; NHOH = ON*
Tests used:
Histone deacetylase 1 = Histone deacetylase 1 (Homo sapiens, UniProt Q13547); assay: Inhibition of HDAC1 (unknown origin) using Fluor de lys as substrate by fluorescence based analysis
[1] = molecular target: T1, Protein deacetylase HDAC6 (Homo sapiens, UniProt Q9UBN7); assay: Inhibition of HDAC6 (unknown origin) using Fluor de lys as substrate by fluorescence based analysis
T1 sequence (Q9UBN7 whole entry): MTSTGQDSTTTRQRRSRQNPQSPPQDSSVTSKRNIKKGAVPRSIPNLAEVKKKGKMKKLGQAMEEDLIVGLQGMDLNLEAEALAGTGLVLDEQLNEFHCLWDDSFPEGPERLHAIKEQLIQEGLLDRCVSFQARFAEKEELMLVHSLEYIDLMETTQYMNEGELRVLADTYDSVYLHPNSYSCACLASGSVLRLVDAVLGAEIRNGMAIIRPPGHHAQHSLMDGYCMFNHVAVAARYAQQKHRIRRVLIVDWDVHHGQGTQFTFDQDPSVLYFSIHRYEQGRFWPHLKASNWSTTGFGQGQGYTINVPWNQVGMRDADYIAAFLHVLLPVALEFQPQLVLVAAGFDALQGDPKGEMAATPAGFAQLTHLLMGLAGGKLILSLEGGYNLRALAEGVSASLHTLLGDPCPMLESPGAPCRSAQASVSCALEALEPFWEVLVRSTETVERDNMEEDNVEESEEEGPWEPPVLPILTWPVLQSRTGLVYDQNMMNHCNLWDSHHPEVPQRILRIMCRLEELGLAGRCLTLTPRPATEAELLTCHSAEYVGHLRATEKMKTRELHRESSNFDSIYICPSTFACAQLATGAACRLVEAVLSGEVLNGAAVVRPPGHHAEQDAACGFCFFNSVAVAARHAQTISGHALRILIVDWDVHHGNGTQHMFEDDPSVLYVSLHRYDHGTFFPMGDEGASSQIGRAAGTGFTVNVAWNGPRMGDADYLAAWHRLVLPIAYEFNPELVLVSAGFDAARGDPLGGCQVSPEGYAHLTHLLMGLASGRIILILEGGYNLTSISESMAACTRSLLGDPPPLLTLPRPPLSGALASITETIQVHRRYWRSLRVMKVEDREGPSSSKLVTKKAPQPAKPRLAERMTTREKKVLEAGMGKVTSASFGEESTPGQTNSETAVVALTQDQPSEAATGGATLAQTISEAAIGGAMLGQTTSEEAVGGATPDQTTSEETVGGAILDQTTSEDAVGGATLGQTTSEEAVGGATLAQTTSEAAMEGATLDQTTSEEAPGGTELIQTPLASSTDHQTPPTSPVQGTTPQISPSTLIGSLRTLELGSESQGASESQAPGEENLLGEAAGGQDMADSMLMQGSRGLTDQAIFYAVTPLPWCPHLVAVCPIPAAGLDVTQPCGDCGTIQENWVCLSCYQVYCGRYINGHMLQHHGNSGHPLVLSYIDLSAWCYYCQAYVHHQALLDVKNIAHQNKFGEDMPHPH

[2] = molecular target: Histone deacetylase 8 (Homo sapiens) (UniProt Q9BY41); assay: (§1) Inhibition of HDAC8 (unknown origin) using Fluor de lys as substrate by fluorescence based analysis
Histone deacetylase 8 = molecular target: T2, Histone deacetylase 8 (Homo sapiens, UniProt Q9BY41); assay: as §1
T2 sequence (Q9BY41 whole entry): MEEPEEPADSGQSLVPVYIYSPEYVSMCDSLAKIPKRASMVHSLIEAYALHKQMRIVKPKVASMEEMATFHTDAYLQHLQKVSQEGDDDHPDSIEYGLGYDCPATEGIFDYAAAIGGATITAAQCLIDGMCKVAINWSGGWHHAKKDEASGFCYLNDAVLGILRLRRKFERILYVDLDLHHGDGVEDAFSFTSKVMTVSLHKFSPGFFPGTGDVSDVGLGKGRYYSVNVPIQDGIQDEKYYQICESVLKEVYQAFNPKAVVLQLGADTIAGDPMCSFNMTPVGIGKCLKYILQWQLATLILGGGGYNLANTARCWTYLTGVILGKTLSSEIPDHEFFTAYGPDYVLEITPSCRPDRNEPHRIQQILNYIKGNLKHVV

A549 [3] = assay: Antiproliferative activity against human A549 cells assessed as inhibition of cell growth incubated for 72 hrs by alamar blue assay; type: functional, cell-based; conditions: A549, 72 h
Method in brief: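 Cells grown in IMDM with 20% FBS and penicillin/streptomycin at 37 °C, 5% CO2. Compound added to plated cells for 72 h. Alamar blue (1 mM solution) then added for 5–6 h, and fluorescence read at 530/590 nm. IC50 derived for single-agent treatment.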

A549 [4] = assay: Antiproliferative activity against human A549 cells assessed as inhibition of cell growth incubated for 72 hrs in presence of (R)-4-((3,4-dibenzyl-2,5-dioxopiperazin-1-yl)methyl)-N-hydroxybenzamide by alamar blue assay; type: functional, cell-based; conditions: A549, 72 h
Method in brief: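 Alamar blue assay in IMDM/20% FBS at 37 °C, 5% CO2. Cells were exposed to the two agents together for 72 h, with 5–6 h Alamar blue and fluorescence at 530/590 nm. IC50 in combination was determined. CI50 = IC50Ac/IC50As + IC50Bc/IC50Bs, comparing combination with single-agent IC50s.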

RPMI-8226 = assay: cells; type: functional, cell-based; conditions: Homo sapiens, RPMI-8226, 72 h
U-266 = assay: cells; type: functional, cell-based; conditions: Homo sapiens, U-266, 72 h
[5] = Microsomal stability in human liver microsomes assessed as half life at 0.5 uM prewarmed for 5 mins followed by NADPH addition and measured for 90 mins by LC-MS/MS analysis; type: ADME, Microsome; conditions: time 95 min
Method in brief: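 Incubation held 0.8 mg/mL human liver microsomes, MgCl2, potassium phosphate buffer pH 7.4 and 0.5 μM compound. After 5 min prewarming at 37 °C, NADPH started the reaction.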

Homo sapiens [6] = organism: Homo sapiens; assay: Selectivity index, ratio of IC50 for inhibition of HDAC1 (unknown origin) to IC50 for inhibition of HDAC6 (unknown origin)
Method in brief: (§2)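 Ratio of IC50 values, each from a Fluor de Lys fluorogenic HDAC assay run in duplicate.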

Homo sapiens [7] = organism: Homo sapiens; assay: Selectivity index, ratio of IC50 for inhibition of HDAC8 (unknown origin) to IC50 for inhibition of HDAC6 (unknown origin); method in brief: as §2
[8] = Cytotoxicity against human HS5 cells assessed as inhibition of cell growth incubated for 72 hrs by alamar blue assay; type: toxicity, cell-based
Method in brief: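 Cells were grown in IMDM with 20% FBS and penicillin/streptomycin at 37 °C in 5% CO2. Drug-treated cells were incubated 72 h. Alamar blue (1 mM solution) was then added for 5–6 h, and fluorescence read at 530/590 nm.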

[9] = Inhibition of full length HDAC1/MTA1 (162 to 354 residues) (unknown origin) transfected in HEK293F cells using BOC-Lys-AMC as substrate incubated for 30 mins by fluorescence based analysis; parameters: species or system Homo sapiens

Sequence of Histone deacetylase 1 (Q13547 whole entry): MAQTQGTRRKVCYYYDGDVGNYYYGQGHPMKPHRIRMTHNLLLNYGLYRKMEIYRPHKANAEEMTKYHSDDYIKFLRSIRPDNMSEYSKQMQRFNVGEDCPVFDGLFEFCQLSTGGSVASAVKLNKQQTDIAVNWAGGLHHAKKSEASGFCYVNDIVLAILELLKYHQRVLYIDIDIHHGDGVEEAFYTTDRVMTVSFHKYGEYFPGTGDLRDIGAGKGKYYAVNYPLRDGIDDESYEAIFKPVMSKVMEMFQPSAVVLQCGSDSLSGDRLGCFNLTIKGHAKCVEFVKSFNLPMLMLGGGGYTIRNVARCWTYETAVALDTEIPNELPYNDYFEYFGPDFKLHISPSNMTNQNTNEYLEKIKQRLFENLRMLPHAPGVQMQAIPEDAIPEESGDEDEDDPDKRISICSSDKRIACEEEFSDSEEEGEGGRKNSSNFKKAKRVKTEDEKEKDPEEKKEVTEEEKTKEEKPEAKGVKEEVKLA

With `O=C1CN(Cc2cccc(C(=O)NO)c2)C(=O)[C@H](Cc2ccccc2)N1` the inhibition (Histone deacetylase 1) was “inactive”, the IC50 [1] was 4190 nM and the inhibition [2] was “inactive”.
With `O=C(NO)c1ccc(CC(=O)N(CCO)c2ccccc2)cc1` the IC50 (Histone deacetylase 1) was 1780 nM and the IC50 (Histone deacetylase 8) was 1990 nM.
In the case of `COc1cccc2c1C(=O)c1c(O)c3c(c(O)c1C2=O)C[C@@](O)(C(=O)CO)C[C@@H]3O[C@H]1C[C@H](N)[C@H](O)[C@H](C)O1` [DOXORUBICIN HYDROCHLORIDE], the IC50 (A549 [3]) is reported as 255 nM and the IC50 (A549 [4]) is reported as 152 nM.
With `O=C(CCCCCCNC(=O)c1cnc(N(c2ccccc2)c2ccccc2)nc1)NO` [RICOLINOSTAT] the IC50 (RPMI-8226) was 9260 nM, the IC50 (U-266) was > 100000 nM and the half-life at 0.5 µM [5] was 7.5 h.
`O=C1CN(Cc2ccc(C(=O)NO)cc2)C(=O)[C@H](Cc2c[nH]c3ccccc23)N1` gave an IC50 (Histone deacetylase 1) of 6390 nM, an IC50 [1] of 6.64 nM and an IC50 (Histone deacetylase 8) of 112 nM.
Work on `CN1C(=O)CN(Cc2ccc(C(=O)NO)cc2)C(=O)C1Cc1ccccc1` (racemic) yielded an IC50 [1] of 16.7 nM.
`COc1cccc(CN2C(=O)CN(Cc3ccc(C(=O)NO)cc3)C(=O)[C@H]2Cc2ccccc2)c1` showed an IC50 (Histone deacetylase 1) of 8100 nM, an IC50 [1] of 13.7 nM and an IC50 (Histone deacetylase 8) of 171 nM. The Ratio IC50 (Homo sapiens [6]) was 591 and the Ratio IC50 (Homo sapiens [7]) was 12.
For `O=C(NO)c1ccc(CN2CC(=O)N(Cc3ccccc3Cl)[C@H](Cc3ccccc3)C2=O)cc1`, the IC50 (Histone deacetylase 1) was 8310 nM, the IC50 [1] was 10.1 nM and the IC50 (Histone deacetylase 8) was 162 nM. The Ratio IC50 (Homo sapiens [6]) was 823, the Ratio IC50 (Homo sapiens [7]) was 16 and the IC50 (RPMI-8226) was 12100 nM. The IC50 (U-266) was 23400 nM, the IC50 at 72 hrs [8] was > 100000 nM and the half-life at 0.5 µM [5] was 10.1 h.
Compound `CC(=O)[C@H](Cc1cnc[nH]1)NC(=O)[C@H](CCCN=C(N)N)NC(=O)[C@H](CCCCCC(=O)NO)NC(=O)CNC(=O)CN` (H-GG[Asu](NHOH)R-X1) has an IC50 [9] of 336 nM.
`O=C(NO)c1ccc(CN2CC(=O)N(Cc3ccc(Cl)cc3)[C@H](Cc3ccccc3)C2=O)cc1` gave an IC50 (Histone deacetylase 1) of 9200 nM, an IC50 [1] of 11.7 nM and an IC50 (Histone deacetylase 8) of 130 nM. For the same compound, the Ratio IC50 (Homo sapiens [6]) was 786 and the Ratio IC50 (Homo sapiens [7]) was 11.
For `O=C1CN(Cc2ccc(C(=O)NO)cc2)C(=O)[C@H](Cc2ccccc2)N1`, the IC50 (Histone deacetylase 1) was 7200 nM, the IC50 [1] was 17.5 nM and the IC50 (Histone deacetylase 8) was 15.6 nM. The Ratio IC50 (Homo sapiens [6]) was 411 and the Ratio IC50 (Homo sapiens [7]) was 0.9.
With `O=C1CN(Cc2ccc(C(=O)NO)cc2)C(=O)[C@@H](Cc2ccccc2)N1` the IC50 (Histone deacetylase 1) was 8270 nM, the IC50 [1] was 8.62 nM and the IC50 (Histone deacetylase 8) was 30.9 nM. For the same compound, the Ratio IC50 (Homo sapiens [6]) was 959, the Ratio IC50 (Homo sapiens [7]) was 4 and the IC50 (RPMI-8226) was 54400 nM. For the same compound, the IC50 (U-266) was 86300 nM and the IC50 at 72 hrs [8] was > 100000 nM.
`O=C(NO)c1ccc(CN2CC(=O)N(Cc3cccc(Cl)c3)[C@H](Cc3ccccc3)C2=O)cc1` gave an IC50 (Histone deacetylase 1) of 8550 nM, an IC50 [1] of 10.5 nM and an IC50 (Histone deacetylase 8) of 150 nM. The Ratio IC50 (Homo sapiens [6]) was 838, the Ratio IC50 (Homo sapiens [7]) was 14 and the IC50 (RPMI-8226) was 13400 nM. The IC50 (U-266) was 23100 nM and the IC50 at 72 hrs [8] was > 100000 nM.

Source: ChEMBL document CHEMBL5230083, “Novel 2, 5-diketopiperazine derivatives as potent selective histone deacetylase 6 inhibitors: Rational design, synthesis and antiproliferative activity” (Eur J Med Chem, 2020)
